Experimental data as given in ChEMBL document CHEMBL3045066, “Synthesis, structure-activity relationships (SAR) and in silico studies of coumarin derivatives with antifungal activity” (2013).
Converted amounts (≈) assume the structure as drawn.

Columns and labels:
Assay type in all cases: functional
[1] = tested on: Aspergillus fumigatus; test: Antifungal activity against Aspergillus fumigatus ATCC 46913 after 72 hr by broth microdilution method; conditions: ATCC 46913, 72 h
How it was run: (§1)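 Molds were grown 7 days on SDA at 25–28 °C, and conidia were harvested in sterile 0.85% NaCl. Conidia were counted by hemocytometer and adjusted to about 5 × 10^6 conidia/mL. Microdilution used Sabouraud broth in 96-well plates with compound at 2048 to 8 μg/mL and about 2.5 × 10^5 conidia/mL per well. Plates were incubated at 25–28 °C for 72 h, with readings confirmed at 7 days. Amphotericin B was the reference.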

[2] = tested on: Aspergillus flavus; test: Antifungal activity against Aspergillus flavus LM 210 after 72 hr by broth microdilution method; conditions: LM 210, 72 h; how it was run: as §1
[3] = tested on: Aspergillus flavus; test: Antifungal activity against Aspergillus flavus ATCC 16013 after 72 hr by broth microdilution method; conditions: ATCC 16013, 72 h; how it was run: as §1
[4] = tested on: Aspergillus fumigatus; test: Antifungal activity against Aspergillus fumigatus ATCC 40640 after 72 hr by broth microdilution method; conditions: ATCC 40640, 72 h; how it was run: as §1
[5] = tested on: Aspergillus flavus; test: Antifungal activity against Aspergillus flavus LM 247 after 72 hr by broth microdilution method; conditions: LM 247, 72 h; how it was run: as §1
[6] = tested on: Aspergillus flavus; test: Antifungal activity against Aspergillus flavus LM 26 after 72 hr by broth microdilution method; conditions: LM 26, 72 h; how it was run: as §1
[7] = tested on: Aspergillus fumigatus; test: Antifungal activity against Aspergillus fumigatus IPP 210 after 72 hr by broth microdilution method; conditions: IPP 210, 72 h; how it was run: as §1
[8] = tested on: Aspergillus fumigatus; test: Antifungal activity against Aspergillus fumigatus ATCC 16913 after 72 hr by broth microdilution method; conditions: for MIC: Aspergillus fumigatus, ATCC 16913, 72 h; how it was run: as §1

Row | SMILES | MIC [1] | MIC [2] | MIC [3] | MIC [4] | MIC [5] | MIC [6] | MIC [7] | log(1/MIC) [8] | MIC [8]
1 | O=c1ccc2cc(O)ccc2o1 [6-HYDROXYCOUMARIN] | ≥ 2050 µg/mL | ≥ 2050 µg/mL | ≥ 2050 µg/mL | ≥ 2050 µg/mL | ≥ 2050 µg/mL | ≥ 2050 µg/mL | ≥ 2050 µg/mL | 1.89 | ≥ 2050 µg/mL
2 | CC(=O)Oc1ccc2ccc(=O)oc2c1 [7-ACETOXYCOUMARIN] | 64 µg/mL (≈ 0.313 mM) | 64 µg/mL (≈ 0.313 mM) | 64 µg/mL (≈ 0.313 mM) | 64 µg/mL (≈ 0.313 mM) | 128 µg/mL (≈ 0.627 mM) | 64 µg/mL (≈ 0.313 mM) | 64 µg/mL (≈ 0.313 mM) | 3.5 | 64 µg/mL (≈ 0.313 mM)
3 | C=CCOc1ccc2ccc(=O)oc2c1 [7-ALLYLOXYCOUMARIN] | 64 µg/mL (≈ 0.317 mM) | 64 µg/mL (≈ 0.317 mM) | 64 µg/mL (≈ 0.317 mM) | 64 µg/mL (≈ 0.317 mM) | 256 µg/mL (≈ 1.27 mM) | 64 µg/mL (≈ 0.317 mM) | 64 µg/mL (≈ 0.317 mM) | 3.49 | 64 µg/mL (≈ 0.317 mM)
4 | CC(C)=CCOc1ccc2ccc(=O)oc2c1 [7-PRENYLOXYCOUMARIN] | 128 µg/mL (≈ 0.556 mM) | 1020 µg/mL (≈ 4.45 mM) | 1020 µg/mL (≈ 4.45 mM) | 128 µg/mL (≈ 0.556 mM) | 1020 µg/mL (≈ 4.45 mM) | 1020 µg/mL (≈ 4.45 mM) | 128 µg/mL (≈ 0.556 mM) | 3.25 | 128 µg/mL (≈ 0.556 mM)
5 | C[C@@H]1[C@H](O)[C@@H](C)/C=C/C=C/C=C/C=C/C=C/C=C/C=C/[C@H](O[C@@H]2O[C@H](C)[C@@H](O)[C@H](N)[C@@H]2O)C[C@@H]2O[C@](O)(C[C@@H](O)C[C@@H](O)[C@H](O)CC[C@@H](O)C[C@@H](O)CC(=O)O[C@H]1C)C[C@H](O)[C@H]2C(=O)O [AMPHOTERICIN B] | 2 µg/mL (≈ 0.00216 mM) | 2 µg/mL (≈ 0.00216 mM) | 2 µg/mL (≈ 0.00216 mM) | 2 µg/mL (≈ 0.00216 mM) | 8 µg/mL (≈ 0.00866 mM) | 512 µg/mL (≈ 0.554 mM) | 2 µg/mL (≈ 0.00216 mM) |  | 2 µg/mL (≈ 0.00216 mM)
6 | CC(C)=CCC/C(C)=C/COc1ccc2ccc(=O)oc2c1 [AURAPTENE] | ≥ 2050 µg/mL | ≥ 2050 µg/mL | ≥ 2050 µg/mL | ≥ 2050 µg/mL | ≥ 2050 µg/mL | ≥ 2050 µg/mL | ≥ 2050 µg/mL | 2.16 | ≥ 2050 µg/mL
7 | O=C(O)c1cc2ccccc2oc1=O [COUMARIN-3-CARBOXYLIC ACID] | 1020 µg/mL (≈ 5.39 mM) | 1020 µg/mL (≈ 5.39 mM) | 1020 µg/mL (≈ 5.39 mM) | 1020 µg/mL (≈ 5.39 mM) | ≥ 2050 µg/mL | 1020 µg/mL (≈ 5.39 mM) | 1020 µg/mL (≈ 5.39 mM) | 2.26 | 1020 µg/mL (≈ 5.39 mM)
8 | O=c1ccc2ccccc2o1 [COUMARIN] | 1020 µg/mL (≈ 7.01 mM) | 1020 µg/mL (≈ 7.01 mM) | 1020 µg/mL (≈ 7.01 mM) | 1020 µg/mL (≈ 7.01 mM) | 1020 µg/mL (≈ 7.01 mM) | 1020 µg/mL (≈ 7.01 mM) | 1020 µg/mL (≈ 7.01 mM) | 2.15 | 1020 µg/mL (≈ 7.01 mM)
9 | O=c1oc2ccccc2c(O)c1Cc1c(O)c2ccccc2oc1=O [DICUMAROL] | ≥ 2050 µg/mL | ≥ 2050 µg/mL | ≥ 2050 µg/mL | ≥ 2050 µg/mL | ≥ 2050 µg/mL | ≥ 2050 µg/mL | ≥ 2050 µg/mL | 2.21 | ≥ 2050 µg/mL
10 | O=c1ccc2cc(O)c(O)cc2o1 [ESCULETIN] | ≥ 2050 µg/mL | ≥ 2050 µg/mL | ≥ 2050 µg/mL | ≥ 2050 µg/mL | ≥ 2050 µg/mL | ≥ 2050 µg/mL | ≥ 2050 µg/mL | 1.93 | ≥ 2050 µg/mL
11 | COc1cc2ccc(=O)oc2c(O)c1O [FRAXETIN] | ≥ 2050 µg/mL | ≥ 2050 µg/mL | ≥ 2050 µg/mL | ≥ 2050 µg/mL | ≥ 2050 µg/mL | ≥ 2050 µg/mL | ≥ 2050 µg/mL | 2 | ≥ 2050 µg/mL
12 | COc1cc2ccc(=O)oc2cc1O [SCOPOLETIN] | ≥ 2050 µg/mL | ≥ 2050 µg/mL | ≥ 2050 µg/mL | ≥ 2050 µg/mL | ≥ 2050 µg/mL | ≥ 2050 µg/mL | ≥ 2050 µg/mL | 1.97 | ≥ 2050 µg/mL
13 | O=c1ccc2ccc(O)cc2o1 [UMBELLIFERONE] | ≥ 2050 µg/mL | ≥ 2050 µg/mL | ≥ 2050 µg/mL | ≥ 2050 µg/mL | ≥ 2050 µg/mL | ≥ 2050 µg/mL | ≥ 2050 µg/mL | 1.89 | ≥ 2050 µg/mL
